Values after ≈ are worked out from the molar mass of the structure shown.
How the values were obtained:
[1] = test system: Shigella flexneri; test: Compound was tested for antibacterial activity against Shigella flexneri; type: functional
Procedure, shortened: (§1)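 Agar dilution MIC on defined peptide susceptibility agar. Inoculum made by growing overnight in liquid peptide susceptibility medium, then diluting to about 1 × 10^7 cfu/mL. Applied by Steers replicator to plates carrying serial 2-fold peptide dilutions. Incubated overnight at 37 °C. MIC = lowest concentration allowing growth of fewer than 10 colonies after 16-18 h.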

[2] = test system: Escherichia coli; test: Compound was tested for antibacterial activity against Escherichia coli; type: functional; procedure, shortened: as §1
[3] = test system: Staphylococcus epidermidis; test: Compound was tested for antibacterial activity against Staphylococcus epidermidis; type: functional; procedure, shortened: as §1
[4] = test system: Streptococcus agalactiae; test: Compound was tested for antibacterial activity against Streptococcus agalactiae; type: functional
Procedure, shortened: (§2)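 Inoculum made from colonies grown overnight on chocolate or blood agar, resuspended in liquid medium to 10' cfu/mL. Applied by Steers replicator to serial 2-fold peptide dilutions. Incubated overnight at 37 °C under 7% CO2. MIC = lowest concentration giving fewer than 10 colonies at 16-18 h.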

[5] = test system: Enterococcus faecalis; test: Compound was tested for antibacterial activity against Streptococcus faecalis; type: functional; procedure, shortened: as §1
[6] = test system: Proteus mirabilis; test: Compound was tested for antibacterial activity against Proteus mirabilis; type: functional; procedure, shortened: as §1
[7] = test system: Staphylococcus aureus; test: Compound was tested for antibacterial activity against Staphylococcus aureus; type: functional; procedure, shortened: as §1
[8] = test system: Haemophilus influenzae; test: Compound was tested for antibacterial activity against Hemophilus influenzae; type: functional; procedure, shortened: as §2
[9] = test system: Streptococcus pyogenes; test: Compound was tested for antibacterial activity against Streptococcus pyogenes; type: functional; procedure, shortened: as §2
[10] = test system: Morganella morganii; test: Compound was tested for antibacterial activity against Morganella morganii; type: functional; procedure, shortened: as §1
[11] = test system: Enterobacter cloacae; test: Compound was tested for antibacterial activity against Enterobacter cloacae; type: functional; procedure, shortened: as §1
[12] = test system: Escherichia coli; test: Compound was tested for enzyme activity against transaminase B; per mg protein
Procedure, shortened: (§3)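 Homogenates of E. coli JSR-0 taken 30 min after agent addition at ~100 Klett units (Davis-Mingioli medium with Met/Pro, Leu/Ile/Val, and in some cultures sucrose or L-Ala). Valine→α-ketoisovalerate transamination read in Tris-HCl pH 7.8 with pyridoxal phosphate and α-ketoglutarate at 37 °C. Timed aliquots derivatized with 2,4-dinitrophenylhydrazine; hydrazone read at 430 nm against a standard curve.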

[13] = biological target: Alanine racemase, biosynthetic (Escherichia coli K-12) (UniProt P0A6B4); test: Compound was tested for enzyme activity against alanine racemase; per mg protein
Alanine racemase, biosynthetic (Escherichia coli K-12), sequence (P0A6B4 whole entry): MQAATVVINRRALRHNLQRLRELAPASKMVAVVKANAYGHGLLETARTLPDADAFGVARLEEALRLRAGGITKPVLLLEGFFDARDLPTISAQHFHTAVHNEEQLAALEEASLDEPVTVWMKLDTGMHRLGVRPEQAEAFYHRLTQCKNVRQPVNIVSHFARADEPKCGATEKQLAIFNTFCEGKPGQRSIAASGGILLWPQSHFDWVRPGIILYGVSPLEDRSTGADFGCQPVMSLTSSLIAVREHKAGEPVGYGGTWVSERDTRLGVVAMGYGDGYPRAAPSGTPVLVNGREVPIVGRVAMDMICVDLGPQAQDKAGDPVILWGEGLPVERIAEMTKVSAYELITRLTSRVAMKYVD
Procedure, shortened: (§4)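 E. coli JSR-0 grown at 37 °C in Davis-Mingioli medium with Met/Pro (50 µg/mL) and Leu/Ile/Val (100 µg/mL). Some cultures had 5% sucrose or 500 µg/mL L-Ala. Agent added at ~100 Klett units; cells harvested after 30 min, washed and sonicated. Racemase read D→L in the supernatant, coupled to L-alanine dehydrogenase (NADH, 340 nm): 10 mM D-Ala, 5 mM NAD+, CHES pH 9.0, 37 °C.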

[14] = test system: Escherichia coli; test: Compound was tested for enzyme activity against transaminase B; per mg of protein; procedure, shortened: as §3
[15] = biological target: Alanine racemase, biosynthetic (Escherichia coli K-12) (UniProt P0A6B4); test: Compound was tested for enzyme activity against alanine racemase; per mg of protein; procedure, shortened: as §4

Structure (SMILES) | MIC [1] [µg/mL] | MIC [2] [µg/mL] | MIC [3] [µg/mL] | MIC [4] [µg/mL] | MIC [5] [µg/mL] | MIC [6] [µg/mL] | MIC [7] [µg/mL] | MIC [8] [µg/mL] | MIC [9] [µg/mL] | MIC [10] [µg/mL] | MIC [11] [µg/mL] | specific activity [12] [µmol/min/mg] | specific activity [13] [µmol/min/mg] | specific activity [14] [µmol/min/mg] | specific activity [15] [µmol/min/mg]
NCCC(=O)N[C@@H](CCl)C(=O)O | > 100 | > 100 | 6.25 (≈ 32.1 µM) | > 100 | > 100 | > 100 | 0.78 (≈ 4.01 µM) | > 100 |  |  |  |  |  |  | 
NCC(=O)N[C@@H](CCl)C(=O)O | 1.56 (≈ 8.64 µM) | 3.12 (≈ 17.3 µM) | 0.05 (≈ 0.277 µM) | 0.39 (≈ 2.16 µM) | > 100 | > 100 | 0.025 (≈ 0.138 µM) | 0.2 (≈ 1.11 µM) | 0.05 (≈ 0.277 µM) | > 100 | 1.56 (≈ 8.64 µM) |  |  |  | 
CCCC[C@H](N)C(=O)N[C@@H](CCl)C(=O)O | 3.12 (≈ 13.2 µM) | 3.12 (≈ 13.2 µM) | 0.0125 (≈ 0.0528 µM) | < 0.1 | 3.12 (≈ 13.2 µM) | > 100 | 0.0125 (≈ 0.0528 µM) | 25 (≈ 106 µM) | 25 (≈ 106 µM) | > 100 | 6.25 (≈ 26.4 µM) |  |  |  | 
CSCC[C@H](N)C(=O)N[C@@H](C)C(=O)N[C@@H](CCl)C(=O)O | > 100 | > 100 | 0.025 (≈ 0.0767 µM) | < 0.1 | 6.25 (≈ 19.2 µM) | > 100 | 0.05 (≈ 0.153 µM) | > 100 | 25 (≈ 76.7 µM) | > 100 | > 100 |  |  |  | 
N[C@@H](Cc1ccccc1)C(=O)N[C@@H](CCl)C(=O)O | 100 (≈ 369 µM) | 25 (≈ 92.3 µM) | 0.05 (≈ 0.185 µM) | 6.25 (≈ 23.1 µM) | 0.39 (≈ 1.44 µM) | 100 (≈ 369 µM) | 0.05 (≈ 0.185 µM) | 12.5 (≈ 46.2 µM) | < 0.1 |  |  |  |  |  | 
CC(C)[C@H](N)C(=O)N[C@@H](C)C(=O)N[C@@H](CCl)C(=O)O | > 100 | > 100 | 0.025 (≈ 0.0851 µM) | 3.12 (≈ 10.6 µM) | > 100 |  | 0.05 (≈ 0.17 µM) | > 100 | 0.1 (≈ 0.34 µM) |  |  |  |  |  | 
CC[C@H](C)[C@H](N)C(=O)N[C@@H](CCl)C(=O)O | 25 (≈ 106 µM) | 3.12 (≈ 13.2 µM) | 0.05 (≈ 0.211 µM) | 3.12 (≈ 13.2 µM) | < 0.1 | 12.5 (≈ 52.8 µM) | 0.025 (≈ 0.106 µM) | 6.25 (≈ 26.4 µM) | < 0.1 |  |  |  |  |  | 
O=C(N[C@H](CO)[C@H](O)c1ccc([N+](=O)[O-])cc1)C(Cl)Cl |  |  |  |  |  |  |  |  |  |  |  | 0.0541 | 0.0176 |  | 
CSCC[C@H](N)C(=O)N[C@@H](CCl)C(=O)N[C@@H](CCl)C(=O)O | 12.5 (≈ 34.7 µM) | 1.56 (≈ 4.33 µM) | 0.0125 (≈ 0.0347 µM) | < 0.1 | 0.05 (≈ 0.139 µM) | > 100 | 0.025 (≈ 0.0694 µM) | 0.39 (≈ 1.08 µM) | 6.25 (≈ 17.3 µM) | > 100 | > 100 |  |  |  | 
CSCC[C@H](N)C(=O)N[C@@H](CCl)C(=O)O |  |  |  |  |  | 50 (≈ 196 µM) |  |  | 1.56 (≈ 6.12 µM) | 50 (≈ 196 µM) |  |  |  |  | 
CC(C)[C@H](N)C(=O)N[C@@H](CCl)C(=O)O | > 100 | 1.56 (≈ 7.01 µM) | < 0.0125 | 1.56 (≈ 7.01 µM) | < 0.1 | 100 (≈ 449 µM) | 0.025 (≈ 0.112 µM) | 12.5 (≈ 56.1 µM) | < 0.1 |  |  |  |  |  | 
C[C@H](N)C(=O)N[C@@H](CCl)C(=O)O |  |  | 0.0125 (≈ 0.0642 µM) |  |  |  |  |  |  |  |  |  |  | 0 | 0.0117
CN[C@@H](C)C(=O)N[C@@H](CCl)C(=O)O | 100 (≈ 479 µM) | 6.25 (≈ 30 µM) | 3.12 (≈ 15 µM) | 6.25 (≈ 30 µM) | 100 (≈ 479 µM) | > 100 | 0.39 (≈ 1.87 µM) | 12.5 (≈ 59.9 µM) |  |  |  |  |  |  | 
CCC[C@H](N)C(=O)N[C@@H](CCl)C(=O)O |  |  |  |  |  |  | 0.25 (≈ 1.12 µM) |  |  |  |  |  |  |  | 
N[C@@H](CCl)C(=O)N[C@@H](CCl)C(=O)N[C@@H](CCl)C(=O)O | 6.25 (≈ 18.7 µM) | 25 (≈ 74.7 µM) | 0.1 (≈ 0.299 µM) | 0.78 (≈ 2.33 µM) | < 0.1 |  | 0.2 (≈ 0.598 µM) | 6.25 (≈ 18.7 µM) | 0.39 (≈ 1.17 µM) |  |  |  |  |  | 
NC(=O)CC[C@H](N)C(=O)N[C@@H](CCl)C(=O)O | > 100 | 1.56 (≈ 6.2 µM) | 0.05 (≈ 0.199 µM) | 0.78 (≈ 3.1 µM) | 0.78 (≈ 3.1 µM) | > 100 | 0.05 (≈ 0.199 µM) | > 100 | < 0.1 |  |  |  |  |  | 
CC[C@H](N)C(=O)N[C@@H](CCl)C(=O)O | 1.56 (≈ 7.48 µM) | 1.56 (≈ 7.48 µM) | 0.025 (≈ 0.12 µM) | < 0.1 | 6.25 (≈ 30 µM) | > 100 | 0.025 (≈ 0.12 µM) | < 0.1 | 12.5 (≈ 59.9 µM) | 50 (≈ 240 µM) | 25 (≈ 120 µM) |  |  |  | 
C[C@H](N)C(=O)N[C@@H](C)C(=O)N[C@@H](CCl)C(=O)O | > 100 | > 100 | 0.025 (≈ 0.0941 µM) | 12.5 (≈ 47 µM) | > 100 |  | 0.025 (≈ 0.0941 µM) | > 100 | 0.2 (≈ 0.753 µM) |  |  |  |  |  | 
CC(C)C[C@H](N)C(=O)N[C@@H](CCl)C(=O)O | 50 (≈ 211 µM) | 3.12 (≈ 13.2 µM) | 0.0125 (≈ 0.0528 µM) | 1.56 (≈ 6.59 µM) | < 0.1 | 25 (≈ 106 µM) | 0.025 (≈ 0.106 µM) | 6.25 (≈ 26.4 µM) | < 0.1 |  |  |  |  |  | 
O=C(O)[C@H](CCl)NC(=O)[C@@H]1CCCN1 | > 100 | 6.25 (≈ 28.3 µM) | 1.56 (≈ 7.07 µM) | 12.5 (≈ 56.6 µM) | < 0.1 | > 100 | 0.39 (≈ 1.77 µM) | 25 (≈ 113 µM) | 6.25 (≈ 28.3 µM) |  |  |  |  |  | 
